High-throughput results deposited in PubChem by several laboratories.
A selection: hits, their analogues and other compounds. The true share with any hit is near 2.3%.
WNV protease inh: WNV NS2B-NS3 proteinase inhibition. P06935. WNV NS2B-NS3 protease, fluorogenic substrate Ex360/Em465; hits give low values. z-score (no concentration beside the values). 65,000 compounds, 0.18% hits; in the data active = z-score below about -3
RORA act: activates the human nuclear receptor RORA | AID 560 | P35398 | 65,000 compounds, 1.5% hits | activation, % at 10 µM | CHO-K1 Gal4-RORA LBD luciferase reporter, luminescence; percent increase over mock-subtracted basal signal;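 active = activation above the mean of all tested compounds plus 3 SD, cut at about 49% in these data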;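 also: 0% = DMSO-treated RORA cells and 100% = added signal equal to DMSO minus mock-transfected cells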
MT1-MMP txn act: MT1-MMP promoter transcription activation; HT1080 MT1-MMP promoter luciferase reporter, luminescence, overnight; hits give high values; activation factor at 10 µM; 86,000 compounds, 0.16% hits; AID 750;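 active = activation factor of at least 2 for MT1-MMP transcription at 10 µM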
SF1 activator: SF-1 (human) activation; Q13285; activation, % at 10 µM; CHO-K1 Gal4-SF-1 LBD luciferase reporter; % increase over DMSO SF-1-specific signal; 65,000 compounds, 1.9% hits;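 active = activation above the mean activation of all tested compounds plus 3 SD, cut at about 50% in these data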
Target sequence (Q13285 whole entry, looked up, the tested form may be a part): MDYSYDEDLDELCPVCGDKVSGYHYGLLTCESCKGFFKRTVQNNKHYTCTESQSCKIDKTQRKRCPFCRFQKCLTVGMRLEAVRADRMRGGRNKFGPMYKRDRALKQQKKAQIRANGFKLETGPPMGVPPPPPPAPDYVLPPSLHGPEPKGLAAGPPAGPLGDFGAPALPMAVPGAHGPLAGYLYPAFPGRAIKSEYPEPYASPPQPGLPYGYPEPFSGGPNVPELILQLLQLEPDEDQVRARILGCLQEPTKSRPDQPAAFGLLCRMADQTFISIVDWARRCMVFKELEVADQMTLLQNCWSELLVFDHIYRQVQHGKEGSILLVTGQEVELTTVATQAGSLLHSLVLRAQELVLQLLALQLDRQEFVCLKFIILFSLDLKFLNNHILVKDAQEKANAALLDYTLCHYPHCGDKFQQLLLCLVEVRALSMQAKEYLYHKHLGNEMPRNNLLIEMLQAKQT
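Compound – one dose, 10 µM compound, 1% DMSO · Test system – transient Gal4-SF-1 LBD reporter, CHO-K1 · Input – 4,000 cells in each well · Read-out basis – percent activation relative to DMSO median and mock-transfected background · Replicates – single measurement per compound · Technique – steady-glow luciferase luminescence, read after 15 min reagent incubation · Timing – 20 h compound treatment, 37 °C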
MMP-13 inhibitor: inhibitors of human MMP13; inhibition, % at 4 µM; 65,000 compounds, 0.07% hits; P45452; MMP-13 fTHP FRET cleavage, Mca fluorescence;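 active = inhibition above the mean of compound-free control plate wells plus 3 SD, cut at about 14% in these data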;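 also: 0% = DMSO wells and 100% = wells with reference MMP-13 inhibitor after basal subtraction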
* marks the source's active call; other numbers are inactive results; nt = no result shown.

SMILES | WNV protease inh | RORA act | MT1-MMP txn act | SF1 activator | MMP-13 inhibitor
CCn1nnc(NC(=O)c2cccc(-c3cc4ccccc4oc3=O)c2)n1 | -0.23 | 20.0 | 1.6 | 54.7* | -58.8
O=P(O)(CN1CCCCC1)C1CCCCC1O (stereo unspecified) | -0.99 | -9.7 | 1.2 | -10.0 | -6.4
CCC(=O)Nc1ccc(NC(=O)c2ccco2)c(OC)c1 | 0.22 | 45.0 | 1.4 | 12.4 | 2.2
Cn1nc(-c2ccc(Cl)cc2)c2cc(C(=O)NCCCN3CCCC3)sc21 | -0.11 | 10.6 | 1.4 | 56.0* | -123.2
c1ccc2c(-c3nnc(SCc4cn5ccccc5n4)o3)c[nH]c2c1 | nt | nt | 1 | nt | nt
CNc1nc(-c2ccc(Cl)cc2)cs1 | -0.37 | 47.1 | 1.2 | 63.5* | 4.9
O=C(Cn1nnc(-c2ccccc2F)n1)Nc1ccc(S(=O)(=O)NC2CCCC2)cc1 | -0.26 | -0.9 | 1 | 8.5 | 2.0
COc1ccc(-c2csc(N(CCCN(C)C)C(=O)c3cccs3)n2)cc1 | -1.13 | -0.8 | 1.3 | 2.2 | 3.9
COc1cccc(C(=O)Nc2ccc(-c3nnc(-c4ccco4)o3)cc2)c1 | -0.00141 | 36.7 | 1.2 | 11.2 | -1.1
Cn1ncc2c(Nc3ccc(-c4ccccc4)cc3)ncnc21 | 0.25 | 42.6 | 1.6 | 60.4* | -8.2
CN(C)C(=O)CSc1nnc2sc3ccccc3n12 | 0.04 | -2.4 | 1.1 | 4.5 | 0.3
Cc1cc(NCCN2CCOCC2)n2ncc(-c3ccccc3)c2n1 | -0.21 | 66.0* | 1.4 | 90.9* | -7.7
CCCC[C@@H]1C[C@H]1C(NC(=O)c1cccs1)c1ccccc1C(F)(F)F (stereo partly specified) | nt | nt | 1.2 | nt | nt
Cc1noc(C)c1CSc1nc2ccccc2s1 | -0.7 | 4.0 | 1 | 18.8 | 0.6
c1ccc(-n2nc3c(ccc4cnnc43)[nH]2)cc1 | -1.27 | 54.7* | 1.7 | 35.8 | -150.1
CCCCCOc1ccc(NS(C)(=O)=O)cc1 | 1.49 | 63.7* | 1.2 | 31.9 | -18.6
CCOc1cc(S(=O)(=O)NCc2ccccn2)c(C)cc1C | -0.96 | -2.3 | 1.1 | -2.4 | 6.5
COc1ccc(NC2CS(=O)(=O)CC2NCc2ccccc2)cc1 (stereo unspecified) | nt | nt | 1.2 | nt | nt
COCCn1c(SCc2nc3ccccc3s2)nc2ccccc21 | -0.39 | 43.5 | 1.7 | 50.3* | 5.0
C/C(N)=C(/C#N)C(=O)CSc1nc2ccc(C)cc2[nH]1 | -0.01 | 26.3 | 1.2 | 76.9* | 3.9
Cc1c(C(=O)Nc2cnccn2)oc2ccccc12 | -1.2 | 44.7 | 1.2 | 56.0* | -2.4
C=C1C(=O)C=C2CN(C(=O)c3ccccc3)[C@@](Cc3ccc(OC)cc3)(C(=O)OC)[C@@H]12 | nt | nt | 1.1 | nt | nt
Cc1ccc(-n2nc(C)c(C3C(C#N)=C(N)OC4=C3C(=O)CC(C)(C)C4)c2Cl)cc1 (stereo unspecified) | 0.05 | 30.0 | 1 | 57.0* | -2.9
COc1ccc2c(c1)C(=O)c1ccccc1CO2 | nt | nt | 1.4 | nt | nt
O=C(NCC1COc2ccccc2O1)Nc1ccccc1F (stereo unspecified) | 0.35 | -10.5 | 1.3 | -2.6 | 1.6
SMILES | WNV protease inh | RORA act | MT1-MMP txn act | SF1 activator | MMP-13 inhibitor
Cc1sc2c(c1C)CN(Cc1ccco1)CN2C(=O)c1ccccc1 | -0.36 | 20.0 | 2.1* | 22.4 | -2.8
CCCCCCN(C(=O)CCCCCN1C(=O)NC(C2CC2)C(C(=O)OCc2ccccc2)=C1C)C(C(=O)NCCCC)c1ccc(OCC(=O)OC)c(C(=O)OC)c1 (stereo unspecified) | nt | nt | 1 | nt | nt
COC(=O)C1C(=O)c2c([nH]c(C(=O)OC3CCCCC3)c2C)CC1C (stereo unspecified) | -1.52 | 77.2* | 1.3 | 21.4 | 6.4
CC1CCc2c(sc(NC(=O)C(=O)NCc3ccco3)c2C#N)C1 (stereo unspecified) | nt | nt | 1.2 | nt | nt
O=C(c1cccs1)N1CCN(C(=O)c2ccco2)c2ccccc2C1 | -4.82* | 2.5 | 1.1 | -17.9 | -0.8
Cc1ccc(-c2cc(C(=O)N3CCN(c4ncccn4)CC3)c3ccccc3n2)cc1 | -1.27 | 25.5 | 1.4 | 53.7* | -3.6
C=CCn1cnc2c(NCc3ccccc3)ncnc21 | 0.52 | 45.9 | 1.6 | 64.9* | -3.6
COc1ccc(Nc2nccc3c2nnn3C)cc1 | -0.1 | 52.7* | 1.5 | 35.3 | 1.5
